Experimental data published in ChEMBL document CHEMBL1126958, “Quinolinecarboxylic acids. 3. Synthesis and antibacterial evaluation of 2-substituted-7-oxo-2,3-dihydro-7H-pyrido[1,2,3-de] [1,4]benzothiazine-6-carboxylic acids related to rufloxacin” (J Med Chem, 1993).
In brackets after ≈: the same amount, converted by molar mass.

Tests used:
Enterococcus faecalis = assay: Minimal inhibitory concentration against Streptococcus faecalis LEP strain; assay type: functional
In short: (§1)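 Agar dilution on TSA agar; compounds added by 2-fold dilution to melted medium at 50 °C just before pouring. Organisms stored at –80 °C, diluted in peptonated water to 1–2 × 10^7 CFU, applied with multipoint inoculator. MIC = lowest concentration preventing visible growth after 24 h at 35 °C.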

Klebsiella pneumoniae = assay: Minimal inhibitory concentration against Klebsiella pneumoniae ATCC 10031 strain; assay type: functional; in short: as §1
Proteus vulgaris = assay: Minimal inhibitory concentration against Proteus vulgaris CNUR6 strain; assay type: functional; in short: as §1
Staphylococcus aureus = assay: Minimal inhibitory concentration against […] aureus ATCC 6538 strain; assay type: functional; in short: as §1
Escherichia coli = assay: Minimal inhibitory concentration against Escherichia coli ISF 432 strain; assay type: functional; in short: as §1
Pseudomonas aeruginosa = assay: Minimal inhibitory concentration against Pseudomonas aeruginosa ATCC 9027 strain; assay type: functional; in short: as §1
Enterobacter cloacae = assay: Minimal inhibitory concentration against Enterobacter cloacae OMNFI174 strain; assay type: functional; in short: as §1
[1] = Minimal inhibitory concentration against Shigella enteritidis strain; assay type: functional; in short: as §1
[2] = Plasma concentration level in rat after 4 hours of oral administration at 50 mg/kg; assay type: ADME, organism-based; parameters: dose 50 mg/kg, route oral
In short: (§2)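 Fasted male Wistar rats, three per group, single oral dose 50 mg/kg. Plasma taken at timed points, deproteinized with 70% perchloric acid, vortexed, centrifuged; supernatant analysed by HPLC, mobile-phase buffer 0.01 M KH2PO4 brought to pH 2.8 with phosphoric acid. Values as mean ± error over the group.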

[3] = Plasma concentration level in rat after 1 hour of oral administration at 50 mg/kg; assay type: ADME, organism-based; parameters: dose 50 mg/kg, route oral; in short: as §2
[4] = Urinary excretion in rat after 4-8 hours of oral administration at 50 mg/kg; assay type: ADME, organism-based; parameters: dose 50 mg/kg, route oral; conditions: urine
In short: (§3)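 Fasted male Wistar rats, three per group, dosed orally at 50 mg/kg. Urine collected over 0-4, 4-8 and 8-24 h, diluted 1:100 in ultrapure water, then treated with water and 70% perchloric acid, vortexed and centrifuged. Supernatant analysed by HPLC with pH 2.8 KH2PO4/phosphoric acid mobile phase. Result given as % of administered dose excreted.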

[5] = Urinary excretion in rat after 0-4 hours of oral administration at 50 mg/kg; assay type: ADME, organism-based; parameters: dose 50 mg/kg, route oral; conditions: urine; in short: as §3
[6] = Plasma concentration level in rat after 15 hours of oral administration at 50 mg/kg; assay type: ADME, organism-based; parameters: dose 50 mg/kg, route oral; in short: as §2
[7] = Urinary excretion in rat after 8-24 hours of oral administration at 50 mg/kg; assay type: ADME, organism-based; parameters: dose 50 mg/kg, route oral; conditions: urine; in short: as §3

SMILES	MIC (Enterococcus faecalis)	MIC (Klebsiella pneumoniae)	MIC (Proteus vulgaris)	MIC (Staphylococcus aureus)	MIC (Escherichia coli)	MIC (Pseudomonas aeruginosa)	MIC (Enterobacter cloacae)	MIC [1]	concentration at 4 h [2]	concentration at 1 h [3]	concentration at 15 h [6]	dose excreted [4]	dose excreted [5]	dose excreted [7]
CC1Cn2cc(C(=O)O)c(=O)c3cc(F)c(N4CCN(C)CC4)c(c32)S1 (stereo unspecified)	32 µg/mL (≈ 84.8 µM)	0.25 µg/mL (≈ 0.662 µM)	32 µg/mL (≈ 84.8 µM)	1 µg/mL (≈ 2.65 µM)	0.25 µg/mL (≈ 0.662 µM)	16 µg/mL (≈ 42.4 µM)	4 µg/mL (≈ 10.6 µM)	2 µg/mL (≈ 5.3 µM)	7610 ng/mL	14100 ng/mL	270 ng/mL	2.59%	1.5%	5.17%
CC1Cn2cc(C(=O)O)c(=O)c3cc(F)c(Cl)c(c32)S1 (stereo unspecified)	32 µg/mL (≈ 102 µM)	8 µg/mL (≈ 25.5 µM)	> 64 µg/mL	2 µg/mL (≈ 6.37 µM)	0.12 µg/mL (≈ 0.382 µM)	32 µg/mL (≈ 102 µM)	2 µg/mL (≈ 6.37 µM)	4 µg/mL (≈ 12.7 µM)						
CC1CN(c2c(F)cc3c(=O)c(C(=O)O)cn4c3c2SC(C)C4)CC(C)N1 (stereo unspecified)	64 µg/mL (≈ 163 µM)	0.25 µg/mL (≈ 0.639 µM)	> 64 µg/mL	4 µg/mL (≈ 10.2 µM)	0.25 µg/mL (≈ 0.639 µM)	32 µg/mL (≈ 81.7 µM)	4 µg/mL (≈ 10.2 µM)	4 µg/mL (≈ 10.2 µM)						
CC1Cn2cc(C(=O)O)c(=O)c3cc(F)c(N4CCN(S(=O)(=O)c5ccc(F)cc5)CC4)c(c32)S1 (stereo unspecified)	16 µg/mL (≈ 30.7 µM)	1 µg/mL (≈ 1.92 µM)	> 64 µg/mL	4 µg/mL (≈ 7.67 µM)	2 µg/mL (≈ 3.83 µM)	> 64 µg/mL	8 µg/mL (≈ 15.3 µM)	8 µg/mL (≈ 15.3 µM)						
O=C(O)c1cn2c3c(c(N4CCNCC4)c(F)cc3c1=O)SC(c1ccc(F)cc1)C2 (stereo unspecified)	16 µg/mL (≈ 36.1 µM)	16 µg/mL (≈ 36.1 µM)	> 64 µg/mL	16 µg/mL (≈ 36.1 µM)	2 µg/mL (≈ 4.51 µM)	> 64 µg/mL	32 µg/mL (≈ 72.2 µM)	32 µg/mL (≈ 72.2 µM)						
CC1Cn2cc(C(=O)O)c(=O)c3cc(F)c(N4CCN(c5ccc(F)cc5)CC4)c(c32)S1 (stereo unspecified)	4 µg/mL (≈ 8.74 µM)	> 64 µg/mL	> 64 µg/mL	8 µg/mL (≈ 17.5 µM)	8 µg/mL (≈ 17.5 µM)	> 64 µg/mL	> 64 µg/mL	> 64 µg/mL						
CC1Cn2cc(C(=O)O)c(=O)c3cc(F)c(N4CCCNCC4)c(c32)S1 (stereo unspecified)	32 µg/mL (≈ 84.8 µM)	1 µg/mL (≈ 2.65 µM)	64 µg/mL (≈ 170 µM)	2 µg/mL (≈ 5.3 µM)	4 µg/mL (≈ 10.6 µM)	> 64 µg/mL	8 µg/mL (≈ 21.2 µM)	32 µg/mL (≈ 84.8 µM)						
CC1Cn2cc(C(=O)O)c(=O)c3cc(F)c(N4CCNCC4)c(c32)S1 (stereo unspecified)	> 64 µg/mL	2 µg/mL (≈ 5.5 µM)	> 64 µg/mL	8 µg/mL (≈ 22 µM)	0.25 µg/mL (≈ 0.688 µM)	64 µg/mL (≈ 176 µM)	16 µg/mL (≈ 44 µM)	8 µg/mL (≈ 22 µM)				1.92%	0.37%	3.12%
CC1Cn2cc(C(=O)O)c(=O)c3cc(F)c(N4CCCC4)c(c32)S1 (stereo unspecified)	32 µg/mL (≈ 91.8 µM)	2 µg/mL (≈ 5.74 µM)	> 64 µg/mL	2 µg/mL (≈ 5.74 µM)	0.25 µg/mL (≈ 0.718 µM)	> 64 µg/mL	16 µg/mL (≈ 45.9 µM)	16 µg/mL (≈ 45.9 µM)						
CC1Cn2cc(C(=O)O)c(=O)c3cc(F)c(N4CCN(Cc5ccccc5C(F)(F)F)CC4)c(c32)S1 (stereo unspecified)	> 64 µg/mL	8 µg/mL (≈ 15.3 µM)	> 64 µg/mL	> 64 µg/mL	8 µg/mL (≈ 15.3 µM)	> 64 µg/mL	> 64 µg/mL	> 64 µg/mL						
O=C(O)c1cn2c3c(c(Cl)c(F)cc3c1=O)SC(c1ccccc1F)C2 (stereo unspecified)	4 µg/mL (≈ 10.2 µM)	0.5 µg/mL (≈ 1.27 µM)	> 64 µg/mL	8 µg/mL (≈ 20.3 µM)	0.5 µg/mL (≈ 1.27 µM)	> 64 µg/mL	> 64 µg/mL	> 64 µg/mL						
O=C(O)c1cn2c3c(c(N4CCNCC4)c(F)cc3c1=O)SCC2												5.59%	2.73%	11.5%
CN1CCN(c2c(F)cc3c(=O)c(C(=O)O)cn4c3c2SCC4)CC1 [RUFLOXACIN]	16 µg/mL (≈ 44 µM)	0.12 µg/mL (≈ 0.33 µM)	4 µg/mL (≈ 11 µM)	1 µg/mL (≈ 2.75 µM)	0.25 µg/mL (≈ 0.688 µM)	8 µg/mL (≈ 22 µM)	2 µg/mL (≈ 5.5 µM)	2 µg/mL (≈ 5.5 µM)	4430 ng/mL	7740 ng/mL	410 ng/mL	10.5%	2.18%	15.6%

Further lines, with some results ahead:

MIC (Enterococcus faecalis)	MIC (Klebsiella pneumoniae)	MIC (Proteus vulgaris)	MIC (Staphylococcus aureus)	MIC (Escherichia coli)	MIC (Pseudomonas aeruginosa)	MIC (Enterobacter cloacae)	MIC [1]	concentration at 4 h [2]	concentration at 1 h [3]	concentration at 15 h [6]	SMILES	dose excreted [4]	dose excreted [5]	dose excreted [7]
64 µg/mL (≈ 131 µM)	> 64 µg/mL	> 64 µg/mL	32 µg/mL (≈ 65.4 µM)	8 µg/mL (≈ 16.3 µM)	> 64 µg/mL	> 64 µg/mL	> 64 µg/mL				CC1Cn2cc(C(=O)O)c(=O)c3cc(F)c(N4CCN(Cc5ccc(F)cc5F)CC4)c(c32)S1 (stereo unspecified)			
32 µg/mL (≈ 81.3 µM)	2 µg/mL (≈ 5.08 µM)	> 64 µg/mL	2 µg/mL (≈ 5.08 µM)	2 µg/mL (≈ 5.08 µM)	> 64 µg/mL	> 64 µg/mL	> 64 µg/mL				O=C(O)c1cn2c3c(c(Cl)c(F)cc3c1=O)SC(c1cccc(F)c1)C2 (stereo unspecified)			
> 64 µg/mL	> 64 µg/mL	> 64 µg/mL	32 µg/mL (≈ 67.9 µM)	16 µg/mL (≈ 33.9 µM)	> 64 µg/mL	> 64 µg/mL	> 64 µg/mL				CC1Cn2cc(C(=O)O)c(=O)c3cc(F)c(N4CCN(Cc5cccc(F)c5)CC4)c(c32)S1 (stereo unspecified)			
16 µg/mL (≈ 39.5 µM)	0.25 µg/mL (≈ 0.617 µM)	> 64 µg/mL	4 µg/mL (≈ 9.86 µM)	0.25 µg/mL (≈ 0.617 µM)	> 64 µg/mL	8 µg/mL (≈ 19.7 µM)	8 µg/mL (≈ 19.7 µM)				CCNCC1CCN(c2c(F)cc3c(=O)c(C(=O)O)cn4c3c2SC(C)C4)C1 (stereo unspecified)			
2 µg/mL (≈ 4.54 µM)	2 µg/mL (≈ 4.54 µM)	> 64 µg/mL	0.5 µg/mL (≈ 1.14 µM)	1 µg/mL (≈ 2.27 µM)	> 64 µg/mL	> 64 µg/mL	> 64 µg/mL				CC1Cn2cc(C(=O)O)c(=O)c3cc(F)c(N4CCN(c5ccccn5)CC4)c(c32)S1 (stereo unspecified)			
32 µg/mL (≈ 92.7 µM)	0.25 µg/mL (≈ 0.724 µM)	> 64 µg/mL	16 µg/mL (≈ 46.3 µM)	0.12 µg/mL (≈ 0.347 µM)	64 µg/mL (≈ 185 µM)	16 µg/mL (≈ 46.3 µM)	4 µg/mL (≈ 11.6 µM)				CC1Cn2cc(C(=O)O)c(=O)c3cc(F)c(-n4ccnc4)c(c32)S1 (stereo unspecified)			
8 µg/mL (≈ 20.3 µM)	0.25 µg/mL (≈ 0.635 µM)	> 64 µg/mL	4 µg/mL (≈ 10.2 µM)	0.25 µg/mL (≈ 0.635 µM)	> 64 µg/mL	8 µg/mL (≈ 20.3 µM)	> 64 µg/mL				O=C(O)c1cn2c3c(c(Cl)c(F)cc3c1=O)SC(c1ccc(F)cc1)C2 (stereo unspecified)			
64 µg/mL (≈ 140 µM)	> 64 µg/mL	> 64 µg/mL	16 µg/mL (≈ 35 µM)	8 µg/mL (≈ 17.5 µM)	> 64 µg/mL	32 µg/mL (≈ 69.9 µM)	64 µg/mL (≈ 140 µM)				CN1CCN(c2c(F)cc3c(=O)c(C(=O)O)cn4c3c2SC(c2ccc(F)cc2)C4)CC1 (stereo unspecified)			
64 µg/mL (≈ 164 µM)	0.5 µg/mL (≈ 1.28 µM)	64 µg/mL (≈ 164 µM)	16 µg/mL (≈ 40.9 µM)	0.5 µg/mL (≈ 1.28 µM)	32 µg/mL (≈ 81.8 µM)	1 µg/mL (≈ 2.55 µM)	1 µg/mL (≈ 2.55 µM)				CC1Cn2cc(C(=O)O)c(=O)c3cc(F)c(N4CCN(C=O)CC4)c(c32)S1 (stereo unspecified)			
